Reference: ChEMBL document CHEMBL1687736, “Identification and biochemical characterization of small-molecule inhibitors of Clostridium botulinum neurotoxin serotype A” (Antimicrob Agents Chemother, 2009)
Active and inactive are the calls of the source. The rule behind the calls is not given here.

Key:
[1] = molecular target: Botulinum neurotoxin type A (Clostridium botulinum) (UniProt P0DPI0); assay: Inhibition of protease activity of recombinant full-length Clostridium botulinum BoNT/A light chain at 20 uM after 5 mins by HPLC-based assay
Summary of the method: (§1)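 Full-length recombinant BoNT/A LC (110-140 nM) with 0.8 mM SNAP-25 17-mer peptide in 50 mM HEPES pH 7.3. Compound was added from DMSO stock without preincubation, then LC, 5 min at 37°C. TFA stop, reverse-phase HPLC. Percent inhibition came from substrate cleaved with versus without compound; the 20 µM data are means ± SD of two independent assays.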

[2] = molecular target: Botulinum neurotoxin type A (Clostridium botulinum) (UniProt P0DPI0); assay: Inhibition of protease activity of recombinant full-length Clostridium botulinum BoNT/A light chain at 200 uM after 5 mins by HPLC-based assay; summary of the method: as §1
[3] = Cytotoxicity against mouse Neuro2a cells at >= 10 uM; type: cell-based; settings: n2a
[4] = molecular target: Botulinum neurotoxin type A (Clostridium botulinum) (UniProt P0DPI0); assay: Inhibition of Clostridium botulinum BoNT/A light chain-mediated SNAP-25 cleavage in mouse Neuro2a cells at 15 uM after 30 mins by Western blotting; type: cell-based
[5] = Inhibition of zinc carboxypeptidase A at up to 20 uM
Summary of the method: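 Carboxypeptidase A kit plate assay: CPA with compounds from DMSO at various concentrations, 5 min at 25°C, then stop solution and absorbance read at 350 nm. Percent inhibition was taken versus CPA with DMSO; potato tuber CPA inhibitor served as control. Two independent determinations, each in triplicate.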

[6] = molecular target: Botulinum neurotoxin type A (Clostridium botulinum) (UniProt P0DPI0); assay: Inhibition of Clostridium botulinum BoNT/A light chain-mediated SNAP-25 cleavage in mouse Neuro2a cells at 10 uM after 30 mins by Western blotting; type: cell-based
[7] = molecular target: T1, Botulinum neurotoxin type A (Clostridium botulinum, UniProt P0DPI0); assay: Inhibition of protease activity of recombinant Clostridium botulinum BoNT/A (1 to 425) light chain after 5 mins by HPLC-based assay
Summary of the method: (§2)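 Recombinant BoNT/A light chain, full-length at 140 nM or truncated (residues 1-425) at 620 nM final, with 0.8 mM 17-mer SNAP-25 (187-203) peptide in 50 mM HEPES pH 7.3. Inhibitor was added from DMSO at nine concentrations, then 5 min at 37°C. Stopped with 0.7% TFA, cleavage quantified by reverse-phase HPLC, and IC50 derived by log-probit analysis.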

[8] = molecular target: Botulinum neurotoxin type A (Clostridium botulinum) (UniProt P0DPI0); assay: Inhibition of Clostridium botulinum BoNT/A-mediated neuromuscular block in CD1 mouse phrenic nerve hemidiaphragm assessed as time required to 50% loss of twitch tension at 20 uM after 15 to 20 mins
[9] = molecular target: T1, Botulinum neurotoxin type A; assay: Inhibition of protease activity of recombinant full-length Clostridium botulinum BoNT/A light chain after 5 mins by HPLC-based assay; summary of the method: as §2
[10] = molecular target: T2, Botulinum neurotoxin type B (Clostridium botulinum) (UniProt P10844); assay: Inhibition of protease activity of recombinant full-length Clostridium botulinum BoNT/B light chain at 20 uM after 5 mins by HPLC-based assay
T2 sequence (whole entry): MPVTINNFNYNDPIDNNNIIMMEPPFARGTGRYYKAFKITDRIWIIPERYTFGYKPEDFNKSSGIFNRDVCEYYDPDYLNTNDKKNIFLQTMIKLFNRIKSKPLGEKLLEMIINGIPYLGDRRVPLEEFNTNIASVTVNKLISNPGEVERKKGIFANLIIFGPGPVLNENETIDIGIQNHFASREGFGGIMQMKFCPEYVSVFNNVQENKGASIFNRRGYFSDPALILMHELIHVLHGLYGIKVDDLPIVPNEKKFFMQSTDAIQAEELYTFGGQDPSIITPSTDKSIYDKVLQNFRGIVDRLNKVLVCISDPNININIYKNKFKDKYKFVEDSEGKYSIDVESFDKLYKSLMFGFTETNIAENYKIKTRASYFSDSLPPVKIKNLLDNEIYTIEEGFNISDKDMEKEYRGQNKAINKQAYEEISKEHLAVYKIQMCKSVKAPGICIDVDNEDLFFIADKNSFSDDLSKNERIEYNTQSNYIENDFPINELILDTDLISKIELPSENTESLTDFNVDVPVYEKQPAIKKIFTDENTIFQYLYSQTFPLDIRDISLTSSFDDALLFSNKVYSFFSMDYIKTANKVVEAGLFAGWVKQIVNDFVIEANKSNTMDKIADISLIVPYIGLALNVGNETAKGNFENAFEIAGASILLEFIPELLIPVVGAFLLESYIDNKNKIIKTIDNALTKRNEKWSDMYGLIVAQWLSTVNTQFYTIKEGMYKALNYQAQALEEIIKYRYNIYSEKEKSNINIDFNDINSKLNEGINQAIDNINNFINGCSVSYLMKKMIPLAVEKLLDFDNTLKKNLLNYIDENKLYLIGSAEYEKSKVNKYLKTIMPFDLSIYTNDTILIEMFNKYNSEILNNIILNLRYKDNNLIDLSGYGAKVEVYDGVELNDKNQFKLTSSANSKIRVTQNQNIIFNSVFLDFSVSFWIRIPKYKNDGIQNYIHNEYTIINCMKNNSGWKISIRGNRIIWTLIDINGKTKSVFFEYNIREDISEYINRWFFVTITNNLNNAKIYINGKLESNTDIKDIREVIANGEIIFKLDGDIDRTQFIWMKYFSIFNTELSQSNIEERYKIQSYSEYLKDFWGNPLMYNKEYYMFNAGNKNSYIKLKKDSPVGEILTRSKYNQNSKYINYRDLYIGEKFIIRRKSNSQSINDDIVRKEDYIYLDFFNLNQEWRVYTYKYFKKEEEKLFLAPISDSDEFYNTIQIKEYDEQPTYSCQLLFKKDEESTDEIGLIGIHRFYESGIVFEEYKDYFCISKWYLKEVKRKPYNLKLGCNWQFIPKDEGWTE
Summary of the method: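 Recombinant BoNT/B LC (30-40 nM) with 0.4 mM 35-mer human VAMP-2 (60-94) peptide, 1 mM DTT, 50 mM HEPES pH 7.3. Compound was added at 20 µM final without preincubation, then 5 min at 37°C. TFA stop, reverse-phase HPLC quantification of cleavage. Means ± SD of two independent assays.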

[11] = molecular target: Botulinum neurotoxin type A (Clostridium botulinum) (UniProt P0DPI0); assay: Inhibition of Clostridium botulinum BoNT/A-mediated neuromuscular block in CD1 mouse phrenic nerve hemidiaphragm assessed as time required to 50% loss of twitch tension at 10 uM after 15 to 20 mins
[12] = molecular target: Botulinum neurotoxin type A (Clostridium botulinum) (UniProt P0DPI0); assay: Inhibition of Clostridium botulinum BoNT/A-mediated neuromuscular block in CD1 mouse phrenic nerve hemidiaphragm assessed as time required to 50% loss of twitch tension at 5 uM after 15 to 20 mins
[13] = molecular target: Botulinum neurotoxin type A (Clostridium botulinum) (UniProt P0DPI0); assay: Inhibition of Clostridium botulinum BoNT/A-mediated neuromuscular block in CD1 mouse phrenic nerve hemidiaphragm assessed as time required to 50% loss of twitch tension at 0.5 uM after 15 to 20 mins
[14] = molecular target: T1, Botulinum neurotoxin type A; assay: Binding affinity to Clostridium botulinum BoNT/A

T1 sequence (P0DPI0 2-448 limits assumed): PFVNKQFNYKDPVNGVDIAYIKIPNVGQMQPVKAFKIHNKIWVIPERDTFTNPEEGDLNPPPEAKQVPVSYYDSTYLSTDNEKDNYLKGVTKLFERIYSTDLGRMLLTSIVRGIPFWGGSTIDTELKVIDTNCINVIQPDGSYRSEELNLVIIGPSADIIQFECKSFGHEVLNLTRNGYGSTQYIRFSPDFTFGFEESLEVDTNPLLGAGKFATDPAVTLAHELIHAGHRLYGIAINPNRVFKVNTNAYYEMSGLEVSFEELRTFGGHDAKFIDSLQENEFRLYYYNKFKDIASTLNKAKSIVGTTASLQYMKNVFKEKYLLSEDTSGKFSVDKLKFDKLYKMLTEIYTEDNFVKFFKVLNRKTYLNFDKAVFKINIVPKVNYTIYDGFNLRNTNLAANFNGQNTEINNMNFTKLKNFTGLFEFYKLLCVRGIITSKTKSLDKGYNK
Botulinum neurotoxin type A (Clostridium botulinum), sequence (P0DPI0 2-448 limits assumed): as above

For `Cc1ccc(NC(=O)/C(CC(=O)c2sc(Nc3ccccc3Cl)nc2C)=N/Nc2ccc([N+](=O)[O-])cc2[N+](=O)[O-])c(C)c1`, the inhibition [1] was 51% and the inhibition [2] was 85%.

Compound `Cc1ccc([N+](=O)[O-])cc1NC(=O)NNC(=O)CNC(=O)NCc1ccco1` has an inhibition [1] of 52% and an inhibition [2] of 75%.

In the case of `O=C1c2ccccc2C(=O)N1CNc1ccccc1/C(=N/Nc1ccc([N+](=O)[O-])cc1[N+](=O)[O-])c1ccccc1`, the inhibition [1] is reported as 49% and the inhibition [2] is reported as 82%.

With `O=[N+]([O-])c1ccc(NCCNc2ccc([N+](=O)[O-])cc2)cc1` the inhibition [1] was 44% and the inhibition [2] was 80%.

In the case of `O=[N+]([O-])c1cccc(CN(Cc2cccc([N+](=O)[O-])c2O)c2ccccc2)c1O`, the inhibition [1] is reported as 37% and the inhibition [2] is reported as 75%.

For `O=[N+]([O-])c1ccc(NC(c2ccccc2)c2ccc3cccnc3c2O)cc1` (racemic), the inhibition [1] was 52%, the Activity [3] was “Toxic” and the inhibition [2] was 87%.

With `Oc1c(C(Nc2cccc3cccnc23)c2ccccc2)ccc2cccnc12` (racemic) the Activity [4] was “Active”, the Activity [5] was “inactive” and the inhibition [6] was 66%. The IC50 [7] was 3900 nM, the TIME [8] was 1.09 h and the IC50 [9] was 3200 nM. The inhibition [10] was 6.9% and the inhibition [2] was 91.9%.

For `Oc1c(C(Nc2ccccn2)c2ccccc2)ccc2cccnc12` (racemic), the Activity [4] was “Active”, the Activity [5] was “inactive” and the inhibition [6] was “Active”. It also gave an IC50 [7] of 1500 nM, a TIME [11] of 4.44 h and an IC50 [9] of 1600 nM. The inhibition [10] was 8.8%.

For `Oc1c(C(Nc2cccnc2)c2ccc(C(F)(F)F)cc2)ccc2cccnc12` (racemic), the Activity [4] was “Active”, the Activity [5] was “inactive” and the inhibition [6] was “Active”. The TIME [12] was 3.6 h, the IC50 [7] was 5000 nM and the IC50 [9] was 4700 nM. It also gave an inhibition [10] of 30.2% and an inhibition [2] of 92.7%.

In the case of `Oc1c(C(Nc2cccnc2)c2ccccc2F)ccc2cccnc12` (racemic), the Activity [4] is reported as “Active”, the Activity [5] is reported as “inactive” and the inhibition [6] is reported as 68%. The IC50 [7] was 2400 nM, the TIME [11] was 4.68 h and the IC50 [9] was 3900 nM. It also gave an inhibition [10] of 16.8% and an inhibition [2] of 92.8%.

With `CCOc1ccc(C(Nc2cccnc2)c2cc(Cl)c3cccnc3c2O)cc1` (racemic) the Activity [4] was “Active”, the Activity [5] was “inactive” and the inhibition [6] was “Active”. For the same compound, the IC50 [7] was 1600 nM, the TIME [13] was 4.52 h and the IC50 [9] was 2100 nM. The inhibition [10] was 31.2% and the inhibition [2] was 96.2%.

`CC(CO)(Nc1ccc([N+](=O)[O-])cc1[N+](=O)[O-])C(=O)O` (racemic) showed an inhibition [1] of 29% and an inhibition [2] of 65%.

With Ac-CRATKML-NH2 the Ki [14] was 1900 nM, the Activity [8] was “inactive” and the TIME [8] was 0.878 h.
